The source of these data is ChEMBL document CHEMBL1144767, “Characterization of chemical libraries for luciferase inhibitory activity” (J Med Chem, 2008).

Calls of active or inactive are those of the source. The rule behind the calls is not given here. Bounds are passed on as bounds.

The target of test [1] is T1, Luciferin 4-monooxygenase (Photuris pensylvanica, UniProt Q27757).
T1 sequence (Q27757 whole entry): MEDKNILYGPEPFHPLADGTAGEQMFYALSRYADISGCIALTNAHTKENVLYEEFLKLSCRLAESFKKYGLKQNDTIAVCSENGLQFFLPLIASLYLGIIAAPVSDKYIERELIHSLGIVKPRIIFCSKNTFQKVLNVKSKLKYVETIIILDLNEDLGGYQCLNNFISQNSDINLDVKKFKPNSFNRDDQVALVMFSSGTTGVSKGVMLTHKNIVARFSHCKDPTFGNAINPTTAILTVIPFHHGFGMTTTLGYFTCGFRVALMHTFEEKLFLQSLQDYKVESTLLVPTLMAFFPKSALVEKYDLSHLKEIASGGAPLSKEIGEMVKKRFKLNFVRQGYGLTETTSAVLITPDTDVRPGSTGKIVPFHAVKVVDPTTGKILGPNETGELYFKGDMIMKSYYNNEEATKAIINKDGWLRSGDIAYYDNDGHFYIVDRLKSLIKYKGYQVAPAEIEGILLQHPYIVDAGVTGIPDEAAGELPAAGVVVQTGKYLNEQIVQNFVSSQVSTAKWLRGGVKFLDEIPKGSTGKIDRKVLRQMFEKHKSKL
The experiment in a line: (§1) Inhibition of luciferase Photuris pennsylvanica by Promega Kinase-Glo assay. Put shortly:
(§2)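 Detection by 2 µL of EasyLite or Kinase-Glo reagent (Kinase-Glo containing P. pennsylvanica luciferase). 1536-well luminescence. 16 two-fold concentrations, duplicate wells, repeated on two or three days.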

Test [2] has as its target T2, Luciferin 4-monooxygenase (Photinus pyralis, UniProt P08659). The experiment in a line: Inhibition of Photinus pyralis luciferase by PK-Light assay.
Test [3] has as its target T2, Luciferin 4-monooxygenase. The experiment in a line: (§3) Inhibition of Photinus pyralis luciferase by BrightGlo reporter gene assay. In outline: (§4)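 5 nM purified P. pyralis luciferase in SteadyGlo or BrightGlo reporter-gene reagent; no extra ATP or D-luciferin added. 1536-well luminescence. Curves from 16 two-fold concentrations in duplicate, repeated on two or three separate days.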

Test [4] concerns the target T2, Luciferin 4-monooxygenase. Nature of the test: (§5) Inhibition of Photinus pyralis luciferase by Steady-Glo reporter gene assay. Put shortly:
as §4

Test [5] addresses T2, Luciferin 4-monooxygenase. Nature of the test: Inhibition of Photinus pyralis luciferase.
The nature of test [6]: Inhibition of Renilla reniformis luciferase.
In test [7] the target is T2, Luciferin 4-monooxygenase. Nature of the test: Inhibition of Photinus pyralis luciferase by Easy lite assay. Put shortly:
as §2

In test [8] the target is Luciferin 4-monooxygenase (Photinus pyralis) (UniProt P08659). The experiment in a line: Inhibition of […] luciferase at 100 uM. In outline: (§6)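 Light attenuation in two-chamber quartz cuvette at room temperature. One half holds the reaction, the other holds compound in the same buffer. Firefly reaction: 100 µM ATP and D-luciferin, 100 nM enzyme, 5 nm slit. Renilla reaction: 50 µM coelenterazine, 100 nM enzyme, 10 nm slit. Emission scanned 400–700 nm in 2 nm steps, 0.1 s integration. Compounds 2-fold diluted from 100 µM.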

Test [9] shares this target. Described as §3. Put shortly:
as §4

For test [10] the target is unchanged. Described as §5. In outline:
as §4

Test [11] shares this target. Nature of the test: Inhibition of Photinus pyralis luciferase at 1 uM.
For test [12] the target is unchanged. The experiment in a line: Inhibition of Photinus pyralis luciferase at 3 uM.
Test [13] deals with T3, Luciferin 4-monooxygenase (Photuris pensylvanica) (UniProt Q27757).
T3 sequence (whole entry): T1 sequence (Q27757 whole entry)
The test is described as §1. Put shortly:
as §2

Test [14] has as its target Luciferin 4-monooxygenase (Photinus pyralis) (UniProt P08659). The experiment in a line: Inhibition of Photinus pyralis luciferase at 0.04 uM.
Test [15] has as its target T3, Luciferin 4-monooxygenase (Photuris pensylvanica). The experiment in a line: Inhibition of Photuris pennsylvanica luciferase at 57 uM by Promega Kinase-Glo assay.
Test [16] has as its target Luciferin 4-monooxygenase (Photinus pyralis) (UniProt P08659). The experiment in a line: Inhibition of […] luciferase at 20 uM assessed as quenching of luminescence. Also noted: scale not given: the % may be the effect or the level left. Put shortly: as §6
The next test deals with Renilla reniformis. Nature of the test: Inhibition of Renilla reniformis luciferase at 20 uM assessed as quenching of luminescence. Also on record: scale not given: the % may be the effect or the level left. Put shortly:
as §6

Luciferin 4-monooxygenase (Photinus pyralis), sequence (P08659 whole entry): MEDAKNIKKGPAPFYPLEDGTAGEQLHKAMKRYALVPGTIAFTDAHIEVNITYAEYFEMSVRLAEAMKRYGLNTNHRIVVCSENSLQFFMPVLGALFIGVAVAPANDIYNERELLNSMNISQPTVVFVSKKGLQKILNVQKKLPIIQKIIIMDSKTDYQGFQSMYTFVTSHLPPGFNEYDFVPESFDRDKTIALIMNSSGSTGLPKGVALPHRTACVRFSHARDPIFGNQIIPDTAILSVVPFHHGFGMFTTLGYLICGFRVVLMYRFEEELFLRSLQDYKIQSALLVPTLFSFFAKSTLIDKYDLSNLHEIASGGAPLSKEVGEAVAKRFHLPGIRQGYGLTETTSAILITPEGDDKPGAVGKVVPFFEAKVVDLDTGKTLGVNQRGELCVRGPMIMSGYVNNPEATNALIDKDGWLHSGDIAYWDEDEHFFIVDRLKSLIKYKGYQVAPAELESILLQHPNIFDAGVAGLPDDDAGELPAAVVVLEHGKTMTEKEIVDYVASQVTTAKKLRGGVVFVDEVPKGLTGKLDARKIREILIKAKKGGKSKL
T2 sequence (P08659 whole entry): as above

`Cc1ccc(O)c(/N=N/c2ccccc2)n1`: the 50% inhibitory concentration (IC50) in [1] amounted to 1.8 µM; in test [2], 1.7 µM; in test [3], 2 µM; in test [4], 1.6 µM; in test [5], 4.5 µM; in test [6], 36 µM. The 50% inhibitory concentration (IC50) in test [7] is 1.26 µM. Besides, the outcome in [8] was inactive.

Take `CCOc1ccc(-c2cc(C(=O)N3CCN(c4ccccn4)CC3)c3ccccc3n2)cc1`: the result in test [9] and in test [10] was inactive. In test [6], this compound returned an IC50 of 11 µM.

Take `Cc1ccc(-c2cc(C(=O)N3CCN(c4ncccn4)CC3)c3ccccc3n2)cc1`: the outcome in test [9] and in [10] was inactive. The same compound registered an IC50 in [6] above 25 µM.

As to `CCN(CC)c1ccc2cc(-c3nc4ccccc4n3C)c(=O)oc2c1`, the inhibition in [11] is 28%.

`COc1ccc(-c2cc3ccc(OCc4nn[nH]n4)cc3oc2=O)cc1` returned an inhibition in [12] of 100%. Further, the result in test [13] was inactive. In addition, the IC50 in test [2] is 5.4 µM; in test [3], 13.3 µM; in test [4] it was 10 µM; in test [5], 1.1 µM; in [7] it was 3.2 µM.

As to `Clc1cccc(/C=N\C=N\c2cccc(Cl)c2)c1`, the outcome in [13], in test [9] and in test [10] was inactive. The half-inhibitory concentration (IC50) in test [2] was 7.8 µM; in test [5], 4.5 µM; in test [6], above 50 µM; in test [7] it was 11.4 µM.

In the case of `CCOC(=O)N1CCN(C(=O)c2cc(-c3ccc(OCC)cc3)nc3ccccc23)CC1`, the IC50 in [1] is above 50 µM; in test [2], 1.4 µM; in [5], 0.9 µM; in test [6] it was 20 µM; in test [7] it was 1 µM. Moreover, the result in test [9] and in test [10] was inactive.

For the compound `CCOc1ccc(-c2cc(C(=O)N3CCC4(CC3)OCCO4)c3ccccc3n2)cc1`, the IC50 in [1] was above 50 µM; in [2], 1.4 µM; in test [5], 0.7 µM; in test [6], 11 µM; in test [7], 1 µM. Moreover, the outcome in test [9] and in test [10] was inactive.

For `CCN(CC)c1ccc2cc(-c3nc4ccccc4[nH]3)c(=O)oc2c1`, the IC50 is 16 µM in test [1]; 0.38 µM in [2]; 0.4 µM in test [3]; 0.12 µM in [4]; 0.24 µM in [5]; 5.3 µM in test [6]. In addition, in [7], the concentration for half-maximal inhibition (IC50) is 14 µM. For the same compound, the inhibition in test [14] worked out at 100%.

Regarding `Cc1ccc(C(=O)Nc2nc3ccc(S(C)(=O)=O)cc3s2)s1`, the outcome in test [13] and in test [15] was inactive. Moreover, the IC50 in [2] amounted to 5.4 µM; in test [3] it was 13.3 µM; in test [4] it was 10 µM; in test [5], 1.1 µM; in test [7], 3.2 µM.

With `Cc1cc(-c2ccc(/N=N/c3ccc4c(S(=O)(=O)O)cc(S(=O)(=O)O)c(N)c4c3O)c(C)c2)ccc1/N=N/c1ccc2c(S(=O)(=O)O)cc(S(=O)(=O)O)c(N)c2c1O` [EVANS BLUE], the half-inhibitory concentration (IC50) stood at 20 µM in test [1]; 6.9 µM in test [2]; 17 µM in test [3]; 22 µM in test [4]; 1.7 µM in test [5]; 10 µM in test [6]. Besides, in [7], half-maximal inhibition (IC50) required 7.6 µM. The Activity (in test [16]; with Renilla reniformis) was 50% in each case.

Turning to `CN(C)c1ccc(/C=C2\C(=O)Nc3ccccc32)cc1`, the result in test [13] was inactive. For the same compound, the IC50 in test [6] stood at 19 µM.

For `CCOc1ccc(-c2cc(C(=O)N3CCN(C)CC3)c3ccccc3n2)cc1`, the IC50 in test [1] is above 50 µM; in [2], 2.4 µM; in [5] it was 1.3 µM; in [6], above 25 µM; in test [7], 1.1 µM. Besides, the result in test [9] and in [10] was inactive.
